This note sets out measurements from ChEMBL document CHEMBL1828575, “Design, synthesis and antiproliferative activities of biarylolefins based on polyhydroxylated and carbohydrate scaffolds” (Eur J Med Chem, 2011).

A short description of test [1]: Cytotoxicity against human NCI60 cells assessed as cellular growth at 10 uM after 48 hrs by SRB assay relative to untreated control. Format: functional. The method in brief: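 NCI-60 panel lines grown in RPMI 1640 with 5% FBS and 2 mM L-glutamine. Plated at 5000–40,000 cells/well and preincubated 24 h at 37 °C, 5% CO₂, with time-zero plates fixed in TCA. Compounds, dissolved in DMSO and diluted in medium, were applied for 48 h. Cells were TCA-fixed (10% final for adherent, 16% for suspension) and stained with 0.4% SRB in 1% acetic acid. Dye was solubilised in 10 mM Tris base and read at 515 nm; growth was expressed as a percentage of untreated control.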
(The SRB assay estimates cell density from bound dye.)

The next test is filed under the species Ovis aries. Description: Inhibition of sheep brain tubulin polymerization at 10 uM. An outline of the steps:
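Microtubule protein from sheep brain, purified by two assembly/disassembly cycles (37 °C/0 °C), in 100 mM MES pH 6.6, 1 mM EGTA, 0.5 mM MgCl₂. Compounds in DMSO were tested at a single concentration, with incubation at 37 °C for 10 min and then 0 °C for 5 min before measuring assembly rate, following a modified Guénard protocol.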

SMILES strings stand for the structures. Active and inactive are the calls of the source. The rule behind the calls is not given here.

In the case of `COc1cc(/C(=C2\O[C@@H]([C@H]3COC(C)(C)O3)[C@H]3OC(C)(C)O[C@@H]23)c2ccc3c(c2)OCO3)cc(OC)c1OC`, the Activity in test [1] is on record as 61%.
`COc1cc(/C(=C2\O[C@@H]([C@H](O)CO)[C@H]3OC(C)(C)O[C@@H]23)c2cccc(N)c2)cc(OC)c1OC`: the Activity in test [1] was determined as 103%. The “tubulin polymerization inhibition call (active/not active)” value in the test listed under Ovis aries is “inactive”.
With `COc1cc([C@@H]2c3cc4c(cc3C[C@H]3COC(=O)[C@@H]32)OCO4)cc(OC)c1OC`, the “tubulin polymerization inhibition call (active/not active)” value in the test filed under Ovis aries is “Active”.
As to `COc1cc(/C(=C2\O[C@@H]([C@H](O)CO)[C@H]3OC(C)(C)O[C@@H]23)c2ccc3ccccc3c2)cc(OC)c1OC`, in test [1], the Activity was 96%.
As for `COc1cc(C(=C2O[C@@H]([C@H]3COC(C)(C)O3)[C@H]3OC(C)(C)O[C@@H]23)c2cc(OC)c(OC)c(OC)c2)cc(OC)c1OC`, the Activity in test [1] stood at 105%.
The same measure, in the same setting: for `COc1cc(/C(=C2\O[C@@H]([C@H](O)CO)[C@H]3OC(C)(C)O[C@@H]23)c2ccc3c(c2)OCO3)cc(OC)c1OC` the value was 106%.
As for `COc1cc(C(=C(CO)CO)c2ccc3c(c2)OCO3)cc(OC)c1OC`, the “tubulin polymerization inhibition call (active/not active)” value in the test listed under Ovis aries was “inactive”.
